Laboratory results reported in ChEMBL document CHEMBL1131831, “A rapid method to identify exo-protease inhibitors” (Bioorg Med Chem Lett, 1999).

Columns and labels:
[1] = substrate: CN(C(=O)[C@@H](CCCCC(=N)N)NC(=O)[C@H](Cc1ccccc1)NC(=O)[C@H]1CCCN1C(=O)OCc1ccccc1)c1ccc(C#C/C=C/c2ccc([N+](=O)[O-])c(O)c2)cc1; assay: Proteolysis constant (Km), when mixed with kallikrein enzyme for the conversion of water-soluble compound to fluorescent oil-soluble compound
In short: (§1)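 Porcine pancreatic trypsin (type IX), porcine pancreatic kallikrein, bovine spleen cathepsin B and porcine pancreatic elastase, each enzyme added to 12 µM substrate solution over mineral oil, shaken at 37 °C. Buffers: trypsin 10 mM Tris-HCl pH 7.8; kallikrein 50 mM Tris pH 9.0; cathepsin B 100 mM potassium phosphate pH 6.0; elastase 10 mM Tris-HCl pH 7.5. Released fluorophore in the oil is diluted with n-heptane and quantified at 424 nm against oil absorbance at 272 nm.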

[2] = substrate: CC[C@@H](C)[C@@H](NC(=O)OCc1ccccc1)C(=O)N1CCC[C@H]1C(=O)N[C@H](CCCCC(=N)N)C(=O)N(C)c1ccc(C#C/C=C/c2ccc([N+](=O)[O-])c(O)c2)cc1; assay: Proteolysis constant (Km), when mixed with trypsin enzyme for the conversion of water-soluble compound to fluorescent oil-soluble compound; conditions: Sus scrofa; in short: as §1
[3] = substrate: CC(C)C[C@H](NC(=O)[C@H](N)Cc1ccc(O)cc1)C(=O)N[C@@H](C(=O)N(C)c1ccc(C#C/C=C/c2ccc([N+](=O)[O-])c(O)c2)cc1)C(C)C; assay: Proteolysis constant (Km), when mixed with human leukocyte elastase (HLE) enzyme for the conversion of water-soluble compound to fluorescent oil-soluble compound
In short: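 Human leukocyte elastase (1 unit = 1.2 µg; releases 1 µmol/min p-nitrophenol from N-t-BOC-L-alanine-p-nitrophenyl ester, pH 6.5, 37 °C) in 50 mM NaOAc, 100 mM NaCl, 8 mM NaN3 pH 6.0. Enzyme mixed with 12 µM substrate in buffer under a trace mineral-oil layer, shaken at 37 °C. Released fluorophore extracted into oil, diluted with n-heptane, quantified by absorbance at 424 nm against oil at 272 nm.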

[4] = substrate: COCCOCCOCCOCCOC(=O)N[C@@H](C)C(=O)N[C@H](C)C(=O)N(C)c1ccc(C#C/C=C/c2ccc([N+](=O)[O-])c(O)c2)cc1; assay: Proteolysis constant (Km), when mixed with elastase enzyme for the conversion of water-soluble compound to fluorescent oil-soluble compound; in short: as §1

B1: Kallikrein 1 (Sus scrofa), O97506 (protein)
chain: MEVIVLFRIISFRQAVYFMCLFAAVSCGCLPQLHKNTFFRGGDVSAMYTPSARHCQMMCTFHPRCLLFSFLPADSTSVTDKRFGCFLKDSVTGMLPRVLRENAISGHSLKQCGHQIRACHRDIYKGIDMRGVNFNVSKVKTVEECQERCTNSIHCLFFTYATQAFNNAEYRNNCLLKHSPGGTPTSIKVLANVESGFSLKPCADSEIGCHMDIFQHLAFSDVDVARVIAPDAFVCRTICTYHPNCLFFTFYTNAWKIESQRNVCFLKTSHSGTPSFPTPQENAISGYSLLTCKQTLPEPCHSKIYSEVDFEGEELNVTFVQGANLCQETCTKTIRCQFFTYSLHPEDCRGEKCKCSLRLSSDGSPTKITHGMRASSGYSLRLCRSGDHSACATKANTRIVGGTDSFLGEWPWQVSLQAKLRAQNHLCGGSIIGHQWVLTAAHCFDGLSLPDIWRIYGGILNISEITKETPFSQVKEIIIHQNYKILESGHDIALLKLETPLNYTDFQKPICLPSRDDTNVVYTNCWVTGWGFTEEKGEIQNILQKVNIPLVSNEECQKSYRDHKISKQMICAGYKEGGKDACKGESGGPLVCKYNGIWHLVGTTSWGEGCARREQPGVYTKVIEYMDWILEKTQDDDGQSWMK
- Km [1]: 92.2 µM

B2: Trypsin (Sus scrofa), P00761 (protein)
chain: FPTDDDDKIVGGYTCAANSIPYQVSLNSGSHFCGGSLINSQWVVSAAHCYKSRIQVRLGEHNIDVLEGNEQFINAAKIITHPNFNGNTLDNDIMLIKLSSPATLNSRVATVSLPRSCAAAGTECLISGWGNTKSSGSSYPSLLQCLKAPVLSDSSCKSSYPGQITGNMICVGFLEGGKDSCQGDSGGPVVCNGQLQGIVSWGYGCAQKNKPGVYTKVCNYVNWIQQTIAAN
- Km [2]: 97 µM

B3: Neutrophil elastase (Homo sapiens), P08246 (protein)
chain: MTLGRRLACLFLACVLPALLLGGTALASEIVGGRRARPHAWPFMVSLQLRGGHFCGATLIAPNFVMSAAHCVANVNVRAVRVVLGAHNLSRREPTRQVFAVQRIFENGYDPVNLLNDIVILQLNGSATINANVQVAQLPAQGRRLGNGVQCLAMGWGLLGRNRGIASVLQELNVTVVTSLCRRSNVCTLVRGRQAGVCFGDSGSPLVCNGLIHGIASFVRGGCASGLYPDAFAPVAQFVNWIDSIIQRSEDNPCPHPRDPDPASRTH
- Km [3]: 16.1 µM

B4: Chymotrypsin-like elastase family member 2A (Sus scrofa), P08419 (protein)
chain: MIRALLLSTLVAGALSCGLPANLPQLPRVVGGEDARPNSWPWQVSLQYDSSGQWRHTCGGTLVDQSWVLTAAHCISSSRTYRVVLGRHSLSTNEPGSLAVKVSKLVVHQDWNSNQLSNGNDIALLKLASPVSLTDKIQLGCLPAAGTILPNNYVCYVTGWGRLQTNGASPDILQQGQLLVVDYATCSKPGWWGSTVKTNMICAGGDGIISSCNGDSGGPLNCQGANGQWQVHGIVSFGSSLGCNYYHKPSVFTRVSNYIDWINSVIANN
- Km [4]: 325 µM
